From ChEMBL document CHEMBL3102785, “Characterization of the congeners in the lantibiotic NAI-107 complex” (2014)
Values after ≈ are worked out from the molar mass of the structure shown.

How the values were obtained:
Assay type in all cases: functional
Enterococcus faecium [1] = test: Antibacterial activity against Enterococcus faecium L569 expressing VanA gene after 24 hrs by broth microdilution method
Outline: (§1)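 CLSI broth microdilution MIC in Müller Hinton broth with 20 mg/L CaCl2 and 10 mg/L MgCl2. Compounds were dissolved in DMSO and diluted in medium just before testing. Inoculum was 5 × 10^5 cfu/mL, incubated 24 h at 37 °C. MIC was the lowest concentration giving complete suppression of visible growth. Strains came from ATCC or an in-house collection (L-prefix).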

Enterococcus faecium [2] = test: Antibacterial activity against Enterococcus faecium L568 expressing VanS gene after 24 hrs by broth microdilution method; outline: as §1
Enterococcus faecalis [3] = test: Antibacterial activity against Enterococcus faecalis L560 expressing VanA gene after 24 hrs by broth microdilution method; outline: as §1
Enterococcus faecalis [4] = test: Antibacterial activity against Enterococcus faecalis L559 expressing VanS gene after 24 hrs by broth microdilution method; outline: as §1
Streptococcus pyogenes = test: Antibacterial activity against Streptococcus pyogenes L49 after 24 hrs by broth microdilution method
Streptococcus pneumoniae = test: Antibacterial activity against Streptococcus pneumoniae ATCC 49619 after 24 hrs by broth microdilution method
Staphylococcus aureus [5] = test: Antibacterial activity against Staphylococcus aureus GISA L3798 after 24 hrs by broth microdilution method
Outline: (§2)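 Broth microdilution per CLSI in Müller Hinton broth with 20 mg/L CaCl2 and 10 mg/L MgCl2. Inoculum 5 × 10^5 cfu/mL, 24 h at 37 °C. Compounds dissolved in DMSO and diluted in medium just before testing. MIC taken as lowest concentration giving complete suppression of visible growth.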

Staphylococcus aureus [6] = test: Antibacterial activity against methicillin-resistant Staphylococcus aureus ND035208 after 24 hrs by broth microdilution method; outline: as §2
Staphylococcus aureus [7] = test: Antibacterial activity against methicillin-sensitive Staphylococcus aureus L819/ATCC 19636 after 24 hrs by broth microdilution method; outline: as §1

| Compound | MIC (Enterococcus faecium [1]; L569, 24 h) | MIC (Enterococcus faecium [2]; L568, 24 h) | MIC (Enterococcus faecalis [3]; L560, 24 h) | MIC (Enterococcus faecalis [4]; L559, 24 h) | MIC (Streptococcus pyogenes; L49, 24 h) | MIC (Streptococcus pneumoniae; ATCC 49619, 24 h) | MIC (Staphylococcus aureus [5]; GISA L3798, 24 h) | MIC (Staphylococcus aureus [6]; ND035208, 24 h) | MIC (Staphylococcus aureus [7]; L819/ATCC 19636, 24 h) | MIC (Enterococcus faecium [1]) | MIC (Enterococcus faecium [2]) | MIC (Enterococcus faecalis [3]) | MIC (Enterococcus faecalis [4]) | MIC (Streptococcus pyogenes) | MIC (Streptococcus pneumoniae) | MIC (Staphylococcus aureus [5]) | MIC (Staphylococcus aureus [6]) | MIC (Staphylococcus aureus [7]) |
| --- | --- | --- | --- | --- | --- | --- | --- | --- | --- | --- | --- | --- | --- | --- | --- | --- | --- | --- |
| C=C1NC(=O)[C@H](Cc2c[nH]c3ccccc23)NC(=O)[C@@H](NC(=O)/C(=C/C)NC(=O)[C@@H](N)C(C)C)CSC[C@@H](C(=O)N[C@@H]2C(=O)N3CCC[C@H]3C(=O)NCC(=O)N[C@H](C(=O)N[C@H](C(=O)N[C@H]3CSC[C@@H]4NC(=O)[C@H](CC(=O)O)NC(=O)[C@H](CSC[C@@H]5NC(=O)[C@H](Cc6ccccc6)NC(=O)[C@H](CS/C=C\NC5=O)NC4=O)NC(=O)CNC(=O)CNC(=O)CNC(=O)[C@@H]4CCCN4C3=O)[C@@H](C)O)CSC2C)NC(=O)[C@H](CC(C)C)NC1=O (stereo not given in full) | 32 µg/mL (≈ 14.7 µM) | 32 µg/mL (≈ 14.7 µM) | 32 µg/mL (≈ 14.7 µM) | 64 µg/mL (≈ 29.3 µM) | ≤ 0.03 µg/mL | ≤ 0.03 µg/mL | 16 µg/mL (≈ 7.33 µM) | 8 µg/mL (≈ 3.66 µM) | 4 µg/mL (≈ 1.83 µM) | – | – | – | – | – | – | – | – | – |
| C=C1NC(=O)[C@H](Cc2c[nH]c3ccc(Cl)cc23)NC(=O)[C@@H](NC(=O)/C(=C/C)NC(=O)[C@@H](N)C(C)C)CSC[C@@H](C(=O)N[C@@H]2C(=O)N3CCC[C@H]3C(=O)NCC(=O)N[C@H](C(=O)N[C@H](C(=O)N[C@H]3CSC[C@@H]4NC(=O)[C@H](CC(=O)O)NC(=O)[C@H](CSC[C@@H]5NC(=O)[C@H](Cc6ccccc6)NC(=O)[C@H](CS/C=C\NC5=O)NC4=O)NC(=O)CNC(=O)CNC(=O)CNC(=O)[C@@H]4C(O)C(O)CN4C3=O)[C@@H](C)O)CSC2C)NC(=O)[C@H](CC(C)C)NC1=O (stereo not given in full) | 4 µg/mL (≈ 1.78 µM) | 4 µg/mL (≈ 1.78 µM) | 1 µg/mL (≈ 0.444 µM) | 2 µg/mL (≈ 0.889 µM) | ≤ 0.001 µg/mL | 0.015 µg/mL (≈ 0.00667 µM) | 1 µg/mL (≈ 0.444 µM) | 1 µg/mL (≈ 0.444 µM) | 0.25 µg/mL (≈ 0.111 µM) | – | – | – | – | – | – | – | – | – |
| C=C1NC(=O)[C@H](Cc2c[nH]c3ccc(Cl)cc23)NC(=O)[C@@H](NC(=O)/C(=C/C)NC(=O)[C@@H](N)C(C)C)CSC[C@@H](C(=O)N[C@@H]2C(=O)N3CCC[C@H]3C(=O)NCC(=O)N[C@H](C(=O)N[C@H](C(=O)N[C@H]3CSC[C@@H]4NC(=O)[C@H](CC(=O)O)NC(=O)[C@H](CSC[C@@H]5NC(=O)[C@H](Cc6ccccc6)NC(=O)[C@H](CS/C=C\NC5=O)NC4=O)NC(=O)CNC(=O)CNC(=O)CNC(=O)[C@@H]4CCCN4C3=O)[C@@H](C)O)CSC2C)NC(=O)[C@H](CC(C)C)NC1=O (stereo not given in full) | 8 µg/mL (≈ 3.61 µM) | 8 µg/mL (≈ 3.61 µM) | 4 µg/mL (≈ 1.8 µM) | 8 µg/mL (≈ 3.61 µM) | ≤ 0.001 µg/mL | 0.03 µg/mL (≈ 0.0135 µM) | 4 µg/mL (≈ 1.8 µM) | 4 µg/mL (≈ 1.8 µM) | 0.5 µg/mL (≈ 0.225 µM) | – | – | – | – | – | – | – | – | – |
| GENTAMICIN | – | – | – | – | – | – | – | – | – | 16 µg/mL | 16 µg/mL | 4 µg/mL | 4 µg/mL | 16 µg/mL | 8 µg/mL | 0.02 µg/mL | > 128 µg/mL | 1 µg/mL |
| C=C1NC(=O)[C@H](Cc2c[nH]c3ccc(Cl)cc23)NC(=O)[C@@H](NC(=O)/C(=C/C)NC(=O)[C@@H](N)C(C)C)CSC[C@@H](C(=O)N[C@@H]2C(=O)N3CCC[C@H]3C(=O)NCC(=O)N[C@H](C(=O)N[C@H](C(=O)N[C@H]3CSC[C@@H]4NC(=O)[C@H](CC(=O)O)NC(=O)[C@H](CSC[C@@H]5NC(=O)[C@H](Cc6ccccc6)NC(=O)[C@H](CS/C=C\NC5=O)NC4=O)NC(=O)CNC(=O)CNC(=O)CNC(=O)[C@@H]4CC(O)CN4C3=O)[C@@H](C)O)CSC2C)NC(=O)[C@H](CC(C)C)NC1=O (stereo not given in full) | 4 µg/mL (≈ 1.79 µM) | 4 µg/mL (≈ 1.79 µM) | 2 µg/mL (≈ 0.895 µM) | 2 µg/mL (≈ 0.895 µM) | ≤ 0.001 µg/mL | 0.03 µg/mL (≈ 0.0134 µM) | 2 µg/mL (≈ 0.895 µM) | 1 µg/mL (≈ 0.448 µM) | 0.25 µg/mL (≈ 0.112 µM) | – | – | – | – | – | – | – | – | – |
